Values joined by “and” are separate entries in the source; they are usually repeats but may differ in a detail not shown here. Identical values can stand only once.
System: HEK-293T
Assay: Multiplex assay against HEK293T
Assay type: toxicity, cell-based
Conditions: human
How it was run: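 Values for tubulin, mitochondrial-mass and membrane-permeability phenotypes are per cents of cells with healthy nuclei. These cells were identified by CellPathfinder machine-learning gating of live cells that had been stained at seeding with Hoechst33342, BioTracker Green Microtubule Cytoskeleton Dye, MitoTracker Red and Annexin V Alexa Fluor 680 and imaged on a CQ1 microscope at 37°C and 5% CO2 after compound addition. The gating first set Hoechst high-intensity objects apart from normal cells, then split normal cells into healthy, pyknosed or fragmented nuclei, and pyknosed cells into mitotic or apoptotic.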

[1] = 12 h, 10 µM, compound concentration 10 uM
[2] = 24 h, 10 µM, compound concentration 10 uM
[3] = 48 h, 10 µM, compound concentration 10 uM
[4] = 12 h, 1 µM, compound concentration 1 uM
[5] = 24 h, 1 µM, compound concentration 1 uM
[6] = 48 h, 1 µM, compound concentration 1 uM

CCC(=O)N1CCN(c2ccc(-n3c(=O)ccc4cnc5ccc(-c6cnc7ccccc7c6)cc5c43)cc2C(F)(F)F)CC1 [TORIN1]
Population Apoptotic (%) [1]: 71% and 51% | Population Healthy Nuclei (%) [1]: 76% | Population Hoechst High Intensity Objects (%) [1]: 7% | Population Membrane Permeable-Phenotype (%) [1]: 0% | Population Mitochondria Different-Phenotype (%) [1]: 78% and 87% | Population Mitotic Cells (%) [1]: 48% | Population Normal (%) [1]: 88% and 92% | Population Tubulin-Different-Phenotype (%) [1]: 37% | Total Cell Count [1]: 373 and 266 | Population Apoptotic (%) [2]: 44% | Population Healthy Nuclei (%) [2]: 75% | Population Membrane Permeable-Phenotype (%) [2]: 0% | Population Mitochondria Different-Phenotype (%) [2]: 75% and 82% | Population Mitotic Cells (%) [2]: 46% and 55% | Population Normal (%) [2]: 86% and 77% | Population Tubulin-Different-Phenotype (%) [2]: 43% and 33% | Total Cell Count [2]: 337 and 225 | Population Apoptotic (%) [3]: 56% and 68% | Population Healthy Nuclei (%) [3]: 70% and 56% | Population Membrane Permeable-Phenotype (%) [3]: 0% | Population Mitochondria Different-Phenotype (%) [3]: 77% and 80% | Population Mitotic Cells (%) [3]: 43% | Population Normal (%) [3]: 73% and 38% | Population Tubulin-Different-Phenotype (%) [3]: 47% and 37% | Total Cell Count [3]: 292 and 235

CC(C)(C)c1ccc(S(=O)(=O)Nc2ccc(Cl)cc2C(=O)c2cc[n+]([O-])cc2)cc1 [VERCIRNON]
Population Apoptotic (%) [4]: 32% and 52% | Population Fragmented Nuclei (%) [4]: 10% and 5% | Population Healthy Nuclei (%) [4]: 77% and 84% | Population Hoechst High Intensity Objects (%) [4]: 7% | Population Membrane Permeable-Phenotype (%) [4]: 0% | Population Mitochondria Different-Phenotype (%) [4]: 33% and 51% | Population Mitotic Cells (%) [4]: 68% and 47% | Population Normal (%) [4]: 92% | Population Pyknosed Nuclei (%) [4]: 12% and 10% | Population Tubulin-Different-Phenotype (%) [4]: 21% and 22% | Total Cell Count [4]: 428 and 424 | Population Apoptotic (%) [1]: 30% and 39% | Population Fragmented Nuclei (%) [1]: 6% and 4% | Population Healthy Nuclei (%) [1]: 83% and 82% | Population Hoechst High Intensity Objects (%) [1]: 6% and 5% | Population Membrane Permeable-Phenotype (%) [1]: 0% and 1% | Population Mitochondria Different-Phenotype (%) [1]: 35% and 51% | Population Mitotic Cells (%) [1]: 69% and 60% | Population Normal (%) [1]: 93% and 94% | Population Pyknosed Nuclei (%) [1]: 10% and 13% | Population Tubulin-Different-Phenotype (%) [1]: 37% and 27% | Total Cell Count [1]: 451 and 344 | Population Apoptotic (%) [5]: 41% and 28% | Population Fragmented Nuclei (%) [5]: 8% | Population Healthy Nuclei (%) [5]: 81% | Population Hoechst High Intensity Objects (%) [5]: 6% and 5% | Population Membrane Permeable-Phenotype (%) [5]: 0% | Population Mitochondria Different-Phenotype (%) [5]: 21% and 32% | Population Mitotic Cells (%) [5]: 58% and 71% | Population Normal (%) [5]: 93% and 94% | Population Pyknosed Nuclei (%) [5]: 9% | Population Tubulin-Different-Phenotype (%) [5]: 15% and 16% | Total Cell Count [5]: 522 and 521 | Population Apoptotic (%) [2]: 22% and 28% | Population Fragmented Nuclei (%) [2]: 10% and 7% | Population Healthy Nuclei (%) [2]: 77% and 82% | Population Hoechst High Intensity Objects (%) [2]: 3% and 5% | Population Membrane Permeable-Phenotype (%) [2]: 1% and 0% | Population Mitochondria Different-Phenotype (%) [2]: 15% and 31% | Population Mitotic Cells (%) [2]: 77% and 71% | Population Normal (%) [2]: 96% and 94% | Population Pyknosed Nuclei (%) [2]: 12% and 9% | Population Tubulin-Different-Phenotype (%) [2]: 20% and 23% | Total Cell Count [2]: 594 and 437 | Population Apoptotic (%) [6]: 28% and 32% | Population Fragmented Nuclei (%) [6]: 16% and 14% | Population Healthy Nuclei (%) [6]: 76% and 81% | Population Hoechst High Intensity Objects (%) [6]: 2% | Population Membrane Permeable-Phenotype (%) [6]: 0% and 2% | Population Mitochondria Different-Phenotype (%) [6]: 16% and 14% | Population Mitotic Cells (%) [6]: 71% and 67% | Population Normal (%) [6]: 97% | Population Pyknosed Nuclei (%) [6]: 7% and 4% | Population Tubulin-Different-Phenotype (%) [6]: 13% and 12% | Total Cell Count [6]: 834 and 877 | Population Apoptotic (%) [3]: 21% and 25% | Population Fragmented Nuclei (%) [3]: 13% and 12% | Population Healthy Nuclei (%) [3]: 81% and 80% | Population Hoechst High Intensity Objects (%) [3]: 3% and 2% | Population Membrane Permeable-Phenotype (%) [3]: 2% and 1% | Population Mitochondria Different-Phenotype (%) [3]: 12% and 18% | Population Mitotic Cells (%) [3]: 78% and 75% | Population Normal (%) [3]: 96% and 97% | Population Pyknosed Nuclei (%) [3]: 5% and 7% | Population Tubulin-Different-Phenotype (%) [3]: 14% and 15% | Total Cell Count [3]: 929 and 586

COC[C@@H](c1ccc(C(F)(F)F)cc1)N1CCN(C2(C)CCN(C(=O)c3c(C)ncnc3C)CC2)C[C@@H]1C.O=C(O)/C=C\C(=O)O [VICRIVIROC MALEATE]
Population Apoptotic (%) [4]: 46% and 45% | Population Fragmented Nuclei (%) [4]: 7% | Population Healthy Nuclei (%) [4]: 80% | Population Hoechst High Intensity Objects (%) [4]: 9% and 5% | Population Membrane Permeable-Phenotype (%) [4]: 0% | Population Mitochondria Different-Phenotype (%) [4]: 47% and 51% | Population Mitotic Cells (%) [4]: 53% and 54% | Population Normal (%) [4]: 90% and 94% | Population Pyknosed Nuclei (%) [4]: 12% and 11% | Population Tubulin-Different-Phenotype (%) [4]: 27% and 17% | Total Cell Count [4]: 406 and 387 | Population Apoptotic (%) [1]: 44% and 62% | Population Fragmented Nuclei (%) [1]: 6% and 5% | Population Healthy Nuclei (%) [1]: 75% and 72% | Population Hoechst High Intensity Objects (%) [1]: 8% and 16% | Population Membrane Permeable-Phenotype (%) [1]: 0% | Population Mitochondria Different-Phenotype (%) [1]: 63% and 78% | Population Mitotic Cells (%) [1]: 55% and 37% | Population Normal (%) [1]: 91% and 83% | Population Pyknosed Nuclei (%) [1]: 18% and 21% | Population Tubulin-Different-Phenotype (%) [1]: 57% and 51% | Total Cell Count [1]: 315 and 265 | Population Apoptotic (%) [5]: 30% and 31% | Population Fragmented Nuclei (%) [5]: 9% | Population Healthy Nuclei (%) [5]: 79% and 82% | Population Hoechst High Intensity Objects (%) [5]: 6% and 5% | Population Membrane Permeable-Phenotype (%) [5]: 0% and 1% | Population Mitochondria Different-Phenotype (%) [5]: 24% | Population Mitotic Cells (%) [5]: 69% and 68% | Population Normal (%) [5]: 93% and 94% | Population Pyknosed Nuclei (%) [5]: 10% and 8% | Population Tubulin-Different-Phenotype (%) [5]: 21% and 11% | Total Cell Count [5]: 564 and 515 | Population Apoptotic (%) [2]: 34% and 60% | Population Fragmented Nuclei (%) [2]: 6% and 10% | Population Healthy Nuclei (%) [2]: 80% and 77% | Population Hoechst High Intensity Objects (%) [2]: 6% and 16% | Population Membrane Permeable-Phenotype (%) [2]: 0% | Population Mitochondria Different-Phenotype (%) [2]: 53% and 70% | Population Mitotic Cells (%) [2]: 66% and 39% | Population Normal (%) [2]: 93% and 83% | Population Pyknosed Nuclei (%) [2]: 13% and 12% | Population Tubulin-Different-Phenotype (%) [2]: 49% and 39% | Total Cell Count [2]: 406 and 310 | Population Apoptotic (%) [6]: 21% and 34% | Population Fragmented Nuclei (%) [6]: 11% and 13% | Population Healthy Nuclei (%) [6]: 80% and 81% | Population Hoechst High Intensity Objects (%) [6]: 2% | Population Membrane Permeable-Phenotype (%) [6]: 1% | Population Mitochondria Different-Phenotype (%) [6]: 13% and 11% | Population Mitotic Cells (%) [6]: 78% and 65% | Population Normal (%) [6]: 97% | Population Pyknosed Nuclei (%) [6]: 7% and 5% | Population Tubulin-Different-Phenotype (%) [6]: 12% and 8% | Total Cell Count [6]: 930 and 751 | Population Apoptotic (%) [3]: 38% and 53% | Population Fragmented Nuclei (%) [3]: 12% and 14% | Population Healthy Nuclei (%) [3]: 75% and 70% | Population Hoechst High Intensity Objects (%) [3]: 4% and 11% | Population Membrane Permeable-Phenotype (%) [3]: 0% | Population Mitochondria Different-Phenotype (%) [3]: 49% and 50% | Population Mitotic Cells (%) [3]: 61% and 46% | Population Normal (%) [3]: 95% and 88% | Population Pyknosed Nuclei (%) [3]: 11% and 15% | Population Tubulin-Different-Phenotype (%) [3]: 35% and 38% | Total Cell Count [3]: 559 and 394

O=C(NCCNCC(O)COc1ccc(O)cc1)N1CCOCC1.O=C(NCCNCC(O)COc1ccc(O)cc1)N1CCOCC1.O=C(O)/C=C/C(=O)O (stereo not drawn) [XAMOTEROL FUMARATE]
Population Apoptotic (%) [4]: 39% and 60% | Population Fragmented Nuclei (%) [4]: 5% | Population Healthy Nuclei (%) [4]: 79% and 76% | Population Hoechst High Intensity Objects (%) [4]: 4% and 14% | Population Membrane Permeable-Phenotype (%) [4]: 0% | Population Mitochondria Different-Phenotype (%) [4]: 39% and 57% | Population Mitotic Cells (%) [4]: 60% and 39% | Population Normal (%) [4]: 95% and 85% | Population Pyknosed Nuclei (%) [4]: 14% and 17% | Population Tubulin-Different-Phenotype (%) [4]: 26% and 21% | Total Cell Count [4]: 339 and 271 | Population Apoptotic (%) [1]: 35% and 29% | Population Fragmented Nuclei (%) [1]: 7% and 4% | Population Healthy Nuclei (%) [1]: 83% and 86% | Population Hoechst High Intensity Objects (%) [1]: 6% and 5% | Population Membrane Permeable-Phenotype (%) [1]: 0% | Population Mitochondria Different-Phenotype (%) [1]: 39% and 62% | Population Mitotic Cells (%) [1]: 65% and 70% | Population Normal (%) [1]: 93% and 94% | Population Pyknosed Nuclei (%) [1]: 8% and 9% | Population Tubulin-Different-Phenotype (%) [1]: 19% and 23% | Total Cell Count [1]: 499 and 406 | Population Apoptotic (%) [5]: 26% and 45% | Population Fragmented Nuclei (%) [5]: 8% and 9% | Population Healthy Nuclei (%) [5]: 78% and 80% | Population Hoechst High Intensity Objects (%) [5]: 6% and 13% | Population Membrane Permeable-Phenotype (%) [5]: 0% | Population Mitochondria Different-Phenotype (%) [5]: 18% and 38% | Population Mitotic Cells (%) [5]: 73% and 54% | Population Normal (%) [5]: 93% and 86% | Population Pyknosed Nuclei (%) [5]: 12% and 10% | Population Tubulin-Different-Phenotype (%) [5]: 17% and 15% | Total Cell Count [5]: 475 and 366 | Population Apoptotic (%) [2]: 21% and 33% | Population Fragmented Nuclei (%) [2]: 9% and 7% | Population Healthy Nuclei (%) [2]: 79% and 85% | Population Hoechst High Intensity Objects (%) [2]: 5% and 4% | Population Membrane Permeable-Phenotype (%) [2]: 0% | Population Mitochondria Different-Phenotype (%) [2]: 25% and 42% | Population Mitotic Cells (%) [2]: 78% and 66% | Population Normal (%) [2]: 94% and 95% | Population Pyknosed Nuclei (%) [2]: 11% and 7% | Population Tubulin-Different-Phenotype (%) [2]: 12% and 17% | Total Cell Count [2]: 632 and 542 | Population Apoptotic (%) [6]: 21% and 41% | Population Fragmented Nuclei (%) [6]: 14% and 11% | Population Healthy Nuclei (%) [6]: 77% and 81% | Population Hoechst High Intensity Objects (%) [6]: 2% and 4% | Population Membrane Permeable-Phenotype (%) [6]: 2% and 0% | Population Mitochondria Different-Phenotype (%) [6]: 11% and 18% | Population Mitotic Cells (%) [6]: 78% and 58% | Population Normal (%) [6]: 97% and 95% | Population Pyknosed Nuclei (%) [6]: 7% and 6% | Population Tubulin-Different-Phenotype (%) [6]: 9% and 10% | Total Cell Count [6]: 918 and 526 | Population Apoptotic (%) [3]: 17% and 25% | Population Fragmented Nuclei (%) [3]: 15% and 16% | Population Healthy Nuclei (%) [3]: 79% and 77% | Population Hoechst High Intensity Objects (%) [3]: 0% and 2% | Population Membrane Permeable-Phenotype (%) [3]: 1% and 0% | Population Mitochondria Different-Phenotype (%) [3]: 13% and 16% | Population Mitotic Cells (%) [3]: 82% and 74% | Population Normal (%) [3]: 99% and 97% | Population Pyknosed Nuclei (%) [3]: 5% | Population Tubulin-Different-Phenotype (%) [3]: 6% and 10% | Total Cell Count [3]: 1116 and 827

— ChEMBL document CHEMBL5724801, “EUbOPEN Chemogenomics Library - Multiplex” (2024)
